Results from different studies.
Each line is one published result; the experiments were not run side by side.

SMILES	cell line	assay	conditions	IC50 [µM]
CCOc1ccc(Nc2c3c(nc4ccccc24)CCC3)cc1	THP-1	cell growth or viability	72 h	18.6
COc1ccc(Nc2ncnc3c2ncn3Cc2ccc(C(=O)Nc3ccccc3N)cc2)cc1	THP-1	cell growth or viability, MTT	72 h	0.93
COc1nnc2ccc(N3CCC(c4ccc(OCCN5CCN(C)C(=O)[C@H]5C)cc4)CC3)nn12	MP46	cell growth or viability, ATP luminescence	72 h	0.0683
CONC(=O)c1cccc2c1cc(C)n2-c1nc2c(c(NCc3ccccc3)n1)CCCN2	SW-620	cell growth or viability	72 h	2.3
CCNC(=O)c1cc2c(-c3cc(C(C)(C)O)ccc3Oc3c(C)cc(F)cc3C)cn(C)c(=O)c2[nH]1	MP46	cell growth or viability, ATP luminescence	72 h	56600
C[C@H]1C[C@H]2[C@@H]3CCC4=CC(=O)C=C[C@]4(C)[C@H]3C(=O)C[C@]2(C)[C@@]1(O)C(=O)CO	HepaRG	reactive oxygen species, inhibitor	16 h	5.27
O=C(CSc1nc2ccccc2s1)N/N=C/c1ccc(OCC(=O)Nc2ccc([N+](=O)[O-])cc2)cc1	CAPAN-1	cell growth or viability, MTS	72 h	29.4
CC(=O)N1c2ccc(-c3ccc(C(=O)O)cc3)cc2[C@H](Nc2ccc(Cl)cc2)C[C@@H]1C	MP46	cell growth or viability, ATP luminescence	72 h	0.104
N#Cc1ccc(-c2cc(COc3cc(=O)oc4ccccc34)on2)cc1	CAPAN-1	cell growth or viability, MTS	72 h	> 100
O=C(NO)c1ccc(Cn2cnc3c(Nc4cccc([N+](=O)[O-])c4)ncnc32)cc1	THP-1	cell growth or viability, MTT	72 h	0.53
O=c1cc(OCc2cc(-c3ccccn3)no2)c2ccccc2o1	CAPAN-1	cell growth or viability, MTS	72 h	> 100
COc1cc([C@@H]2c3cc4c(cc3[C@H](O)[C@H]3COC(=O)[C@H]23)OCO4)cc(OC)c1OC	MP46	cell growth or viability, ATP luminescence	72 h	0.00656
O=c1cc(OCc2cc(-c3ccc(Cl)cc3Cl)no2)c2ccccc2o1	CAPAN-1	cell growth or viability, MTS	72 h	80.1
COC(=O)Nc1nc2ccc(C(=O)c3cccs3)cc2[nH]1	HepaRG	reactive oxygen species, inhibitor	16 h	9.61
FC(F)(F)c1ccc(-c2cc(CNc3cccc4cccnc34)on2)cc1	CAPAN-1	cell growth or viability, MTS	72 h	19.9
O=C(CSc1nc2ccccc2s1)N/N=C/c1ccc(OCC(=O)Nc2cccc([N+](=O)[O-])c2)cc1	CAPAN-1	cell growth or viability, MTS	72 h	4.25

SMILES	cell line	assay	conditions	IC50 [µM]
CC(C)(C)c1cnc(CSc2cnc(NC(=O)C3CCN(C(=O)CCCCCCCN4Cc5cc6c(cc5C4)C(=O)N(C4CCC(=O)NC4=O)C6=O)CC3)s2)o1 (centres unmarked)	SJSA-1	cell growth or viability, MTT		0.174
COc1ccc(Nc2ncnc3c2ncn3Cc2ccc(C(=O)NO)cc2)cc1	THP-1	cell growth or viability, MTT	72 h	0.42
COc1cc([C@@H]2c3cc4c(cc3[C@@H](O[C@@H]3O[C@@H]5CO[C@@H](C)O[C@H]5[C@H](O)[C@H]3O)[C@H]3COC(=O)[C@H]23)OCO4)cc(OC)c1O	CAPAN-1	cell growth or viability, MTS	72 h	0.24
c1ccc(-c2cc(CNc3cccc4cccnc34)on2)cc1	CAPAN-1	cell growth or viability, MTS	72 h	11.4
O=P1(c2ccccc2)CCCCC1	SW-620	cell growth or viability, MTT	72 h	> 100
Cc1cc2c(C(=O)O)cccc2n1-c1nc2c(c(NCc3ccccc3)n1)CCCN2	SW-620	cell growth or viability	72 h	2.1
FC(F)(F)c1cc(OCc2cc(-c3ccccc3)no2)c2ccccc2n1	CAPAN-1	cell growth or viability, MTS	72 h	7.4
Nc1ccn([C@@H]2O[C@H](CO)[C@@H](O)C2(F)F)c(=O)n1	MP46	cell growth or viability, ATP luminescence	72 h	0.169
Nc1ccccc1NC(=O)c1ccc(Cn2cnc3c(Nc4ccc(Cl)cc4)ncnc32)cc1	THP-1	cell growth or viability, MTT	72 h	0.48
COc1cccc2c1C(=O)c1c(O)c3c(c(O)c1C2=O)C[C@@](O)(C(=O)CO)C[C@@H]3O[C@H]1C[C@H](N)[C@H](O)[C@H](C)O1	SW-620	cell growth or viability, MTT	72 h	0.3
Cc1noc2c1-c1ccc(-c3cnn(C)c3)cc1C(c1ccc(Cl)cc1)=N[C@H]2CC(N)=O	MP46	cell growth or viability, ATP luminescence	72 h	0.248
c1ccc(Oc2ccc(Nc3c4c(nc5ccccc35)CCC4)cc2)cc1	THP-1	cell growth or viability	72 h	18.3
N#Cc1ccc(-c2cc(CNc3cccc4cccnc34)on2)cc1	CAPAN-1	cell growth or viability, MTS	72 h	13.1
CC(C)(C)c1cc(/C=C2\SC(N)=NC2=O)cc(C(C)(C)C)c1O	HepaRG	reactive oxygen species, inhibitor	16 h	0.83
C/C=C1\NC(=O)[C@H]2CSSCC/C=C/[C@H](CC(=O)N[C@H](C(C)C)C(=O)N2)OC(=O)[C@H](C(C)C)NC1=O	MP46	cell growth or viability, ATP luminescence	72 h	0.00127
FC(F)(F)c1ccc(-c2cc(COc3cc(C(F)(F)F)nc4ccccc34)on2)cc1	CAPAN-1	cell growth or viability, MTS	72 h	> 100
